aSyn UTR inh: 5' untranslated region of α-synuclein, MLPCN primary screen; alpha-synuclein 5'UTR reporter, inhibitor activity; inhibition, % (tested at 7.5 µM); AID 1813; actives 0.82% (n = 300,000); in the data active means inhibition above about 60%; inconclusive means no clear call, values can overlap the other calls;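 further: H4 neuroglioblastoma cells stably carrying SNCA 5'UTR luciferase fusion; 0% = DMSO wells and 100% = positive control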
Shn3 3UTR inh: inhibitors of Schnurri-3 3'UTR reporter in osteoblasts. Clone20 osteoblast Shn3 3'UTR firefly luciferase, 24 h. inhibition, % at 12.5 µM. actives 0.52% (n = 360,000);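 active means mean inhibition of at least 75% with every replicate also reaching 75%; inconclusive means mean inhibition at least 75% but some replicate below; inactive means mean inhibition below 75%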;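 further: 0% = median of neutral control wells and 100% = pilot-screen positive control compound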
FN deposition inh: fibronectin deposition inhibition; inhibition, % at 12.6 µM; AH1F fibroblasts, Alexa488-fibronectin deposition fluorescence, overnight; actives 0.086% (n = 350,000);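 active means mean inhibition across replicates of 30% or more, regardless of how many single replicates reach that level; inconclusive means mean under 30% yet at least half of replicates reach 30%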;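 further: positive control wells lacked labelled fibronectin entirely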
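Material: AH1F fibroblasts assembling fluorescent fibronectin matrix; amount: 10000 AH1F cells/well; medium: DMEM, 2% serum; reagent: Alexa488-fibronectin, 24 nM final in well; dosing: single compound dose, delivered by pin transfer; incubation: 1 h adhesion, overnight exposure; detection: fluorescence after three HBSS washes, excitation 485 nm, emission 525 nm; measure: fibronectin deposition inhibition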
PAX8 reporter: PAX8 transcriptional activity inhibition; RMG-I TPO-luciferase reporter, SteadyGlo, 24 h; AID 652154; inhibition, % at 12.6 µM; actives 1.2% (n = 360,000);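 active means mean replicate inhibition at least 60% with every replicate also reaching 60%; inconclusive means only one of the two criteria is met; inactive means mean below 60% and not all replicates reaching 60%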;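 further: luciferase light reporting Pax8 driven TPO promoter activity; plate controls were median of neutral control wells for no effect and mitoxantrone controls for full effect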
EWS-Fli inh: inhibitors of EWS/Fli oncoprotein transcriptional activity; inhibition, % at 12.6 µM; A673 NR0B1-luciferase reporter, viability-normalised; actives 0.67% (n = 350,000);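 active means mean inhibition of at least 50% after viability correction, with every replicate also passing that limit; inconclusive means mean reaches 50% but only one of two replicates passes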;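 further: firefly luciferase signal divided by Alamar Blue viability fluorescence both relative to DMSO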
EBV LMP1 NFkB: inhibitors of Epstein-Barr LMP1-induced NF-kappaB reporter. LMP1-induced NF-kappaB luciferase reporter cells, luminescence. inhibition, % at 12.5 µM. actives 0.69% (n = 350,000). AID 504558; in the data active means inhibition above about 41%; inconclusive means no clear call, values can overlap the other calls;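 further: 0% = neutral control wells and 100% = reference inhibitor control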
An asterisk follows results filed as active; ? = inconclusive; / = no result given. Rows were chosen to be rich in hits. Some 2.1% of all compounds tested hit in one or more screens of this group.

SMILES | aSyn UTR inh | Shn3 3UTR inh | FN deposition inh | PAX8 reporter | EWS-Fli inh | EBV LMP1 NFkB
N#C/C(=C/c1ccc(N2CCCCCC2)o1)c1cccc(F)c1 | -286 | 95* | / | / | / | -25
O=C(Nc1nccs1)c1cn2ccccc2n1 | 65* | -29 | -11 | -47 | -18 | 19
N#C[C@H]1[C@@H](c2ccc(C3=CCCCC3)cc2)[C@@H](CO)N1S(=O)(=O)c1ccccc1 | / | / | -5 | 8 | 10 | /
CN1C(=O)c2cc(NC(=O)c3cscn3)ccc2OC[C@@H]2O[C@@H](CC(=O)N3CCCCC3)CC[C@H]21 | / | / | 2 | 7 | 0 | /
CCCCNC(=O)c1cc2c(=O)n(CC)c3ccccc3c2s1 | -30 | 0 | 5 | -10 | 3 | 6
CC(C)(C)OC(=O)NCCCC[C@H](NC(=O)c1nc[nH]c1C(=O)NC(c1ccccc1)c1ccccc1)C(=O)OC(C)(C)C | 8 | -2 | 6 | 80* | 22 | -14
CN(C[C@@H]1N[C@H](CO)[C@@H]1c1ccc(C2=CCCCC2)cc1)S(C)(=O)=O | / | / | -16 | -37 | -20 | /
CCn1c(=O)c2cc(C(=O)NCc3cccs3)sc2c2ccccc21 | / | -2 | -5 | 7 | 2 | 52*
CCOc1ccc(NC(=O)Nc2cccc(C(=O)O)c2)cc1 | 108* | 79 | -9 | 99* | 91* | 81*
CC(=O)OCCCNc1cc(Sc2ccc(C)cc2)c2nonc2c1[N+](=O)[O-] | 20 | 95* | 2 | 5 | / | 10
O=C(/C=C/c1ccc(NC(=O)c2ccccc2-c2ccccc2C(=O)O)cc1)c1ccccc1 | -31 | -8 | 6 | -2 | -13 | 1
O=C1CN(C(=O)COc2cccc(F)c2)c2ccccc2N1 | 5 | / | 0 | 12 | 1 | /
Cc1ccc(S(=O)(=O)N(C)C[C@H]2Oc3cc(C#Cc4ccncc4)ccc3S(=O)(=O)N([C@@H](C)CO)C[C@H]2C)cc1 | / | / | / | 104* | 19 | /
COc1ccc(S(=O)(=O)NC(CC(=O)NCc2ccco2)C(C)C)cc1 (stereo unspecified) | 7 | -5 | / | / | / | 84*
CCC(=O)N1CCC2(CC1)CN(C(=O)c1cnccn1)[C@@H](CO)c1c2c2ccc(OC)cc2n1C | / | / | / | -13 | 3 | /
O=C1OCC2=C1C(c1ccc3c(c1)OCO3)Sc1ccccc1N2 (stereo unspecified) | -7 | 25 | -16 | / | / | -1
CCOC(=O)C(C)Oc1cccc2c(=O)n(CC(=O)NCc3ccc4c(c3)OCO4)ccc12 (stereo unspecified) | 65* | 17 | / | 13 | 23 | -8
CCC(=O)NC(c1cccs1)c1cc(Cl)c2cccnc2c1O (stereo unspecified) | 86* | 73 | -7 | 58 | 23 | 21
CCOC(=O)c1c(C)[nH]c(C2=NNC(=Nc3ccccc3OC)SC2)c1C | -90 | -25 | -6 | 74* | -55 | -27
CNC[C@H]1Oc2c(NC(=O)NC(C)C)cccc2C(=O)N(C)C[C@H]1C | / | / | -11 | / | / | /
Cc1ccc(C)c(N2CCN(S(=O)(=O)c3ccc4c(c3)CCN4C(=O)CCC(=O)O)CC2)c1 | 1 | 3 | 8 | 6 | 9 | 86*
N#CNC(=Nc1ccccc1)SCc1ccc(C(=O)O)cc1 | 9 | -25 | -10 | 3 | -1 | -3
C[C@H]1CCCCO[C@H](CN(C)Cc2ccc3c(c2)OCO3)[C@@H](C)CN([C@@H](C)CO)C(=O)c2cc(NS(=O)(=O)c3ccc(Cl)cc3)ccc2O1 | / | / | -7 | 21 | 18 | /
COCC(=O)N(C)C[C@H]1Oc2ncc(C#Cc3ccccc3)cc2C(=O)N([C@H](C)CO)C[C@@H]1C | / | / | -5 | / | -11 | /
CCS(=O)(=O)c1ncc(Cl)c(C(=O)Nc2ccc(S(=O)(=O)N3CCC(C)CC3)cc2)n1 | 65* | 99* | 58* | 100* | / | 8
C[C@H](CO)N1C[C@H](C)[C@H](CN(C)C(=O)Nc2ccc(C(F)(F)F)cc2)Oc2ccc(NS(=O)(=O)c3ccc(F)cc3)cc2C1=O | / | / | / | -17 | -15 | /
